Shown are actives, neighbours in structure and some others; about 2.7% of the full set was active somewhere.
SIRT5 block: blocks human SIRT5 desuccinylation of peptide. Q9NXA8. Purified SirT5, succinyl-peptide AMC, trypsin-coupled fluorescence. inhibition, % at 15 µM. 330,000 compounds, 1.1% hits; in the data active = inhibition above about 15%; inconclusive = no clear call, values can overlap the other calls
CaV13 FRET inh: Disruptors of the CACNA1D IQ motif to Ca2+-dependent inactivation inhibitor domain association, primary screening, Förster resonance energy transfer in intact living …; inhibition, % at 12.3 µM; 340,000 compounds, 0.098% hits; HEK cells, CFP/YFP FRET ICDI-IQ, plate reader, 10 min; percent FRET-ratio fall versus neutral wells;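 active = mean replicate inhibition of at least 30% and at least 1% of replicates passing that level; inconclusive = only one of the two criteria is met; inactive = neither criterion is met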;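 note: 0% = median of the neutral control wells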
S100A4 inh HTS: blocks human S100A4 binding to myosin IIA peptide; P26447; S100A4/TAMRA-MyoIIA peptide fluorescence polarization; inhibition, % at 10.7 µM; 360,000 compounds, 0.14% hits;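 active = mean inhibition of at least 70% across replicates, with every replicate also reaching that level; inconclusive = mean inhibition reaches 70% but some replicates fall short; inactive = mean inhibition below 70%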
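Test system: S100A4 monomer protein. Medium: HEPES buffer with Ca2+, pH 7.2. Reagent: fluorescent myosin IIA peptide, 5 nM. Compound dosing: single-point compound testing. Timing: 5 min between mix addition and reading. Benchmarks: DMSO neutral and TFP positive wells.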
MLL AF4-AF9 inh: MLL-AF4/AF9 protein interaction inhibition. P42568. AlphaScreen, biotin-AF4 peptide binding to FLAG-AF9. inhibition, % at 10 µM. 350,000 compounds, 0.47% hits;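 active = every replicate reaching a set inhibition limit, whatever the replicate mean, cut at about 25% in these data; inconclusive = mean inhibition reaches that limit but some replicates miss it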;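 note: 0% = plate neutral control median and 100% = total signal loss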
Target sequence (P42568 whole entry, looked up): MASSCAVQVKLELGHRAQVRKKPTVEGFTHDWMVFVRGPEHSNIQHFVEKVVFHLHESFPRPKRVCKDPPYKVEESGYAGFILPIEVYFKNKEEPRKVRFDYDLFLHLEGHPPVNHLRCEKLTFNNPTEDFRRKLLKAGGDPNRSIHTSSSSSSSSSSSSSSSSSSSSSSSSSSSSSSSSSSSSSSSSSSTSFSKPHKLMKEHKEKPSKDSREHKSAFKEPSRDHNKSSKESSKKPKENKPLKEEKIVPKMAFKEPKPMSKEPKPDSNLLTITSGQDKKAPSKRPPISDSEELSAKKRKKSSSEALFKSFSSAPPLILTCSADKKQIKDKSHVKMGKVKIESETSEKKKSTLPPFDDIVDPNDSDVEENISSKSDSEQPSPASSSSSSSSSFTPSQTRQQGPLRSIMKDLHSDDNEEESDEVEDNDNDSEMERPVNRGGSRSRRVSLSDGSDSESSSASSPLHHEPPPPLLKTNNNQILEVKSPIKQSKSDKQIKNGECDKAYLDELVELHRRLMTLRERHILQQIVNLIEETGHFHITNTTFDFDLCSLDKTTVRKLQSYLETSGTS
DENV2 CPE rescue: inhibitors of DENV2 cytopathic effect; DENV2-infected cells, cytopathic effect rescue, plate reader; CPE inhibition, % at 9.99 µM; 350,000 compounds, 1.7% hits; AID 651640; in the data active = CPE inhibition above about 20%, passing the limit was not always enough; inconclusive = no clear call, values can overlap the other calls; tested in BHK-21 cells;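 note: 0% = median of neutral control wells and 100% = median of positive control wells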
* hit, by the source's call.

C[C@H]1CN([C@@H](C)CO)C(=O)CCCn2cc(nn2)CO[C@@H]1CN(C)Cc1ccc(C(=O)O)cc1 was read as SIRT5 block -2, S100A4 inh HTS -5, MLL AF4-AF9 inh -2 and DENV2 CPE rescue -6.
For O=C(O)c1ccc(N=NN2CCCCCC2)cc1 the results were SIRT5 block 8, CaV13 FRET inh -3, S100A4 inh HTS 4, MLL AF4-AF9 inh -2 and DENV2 CPE rescue 112*.
For O=C(C[C@H]1C=C[C@@H](NC(=O)C2CCOCC2)[C@@H](CO)O1)Nc1ccccc1 the results were SIRT5 block 2, S100A4 inh HTS 2, MLL AF4-AF9 inh 4 and DENV2 CPE rescue -2.
Cn1c(O)c(N=NC(=O)C2COc3ccccc3O2)c2ccccc21 (configuration not stated) was read as SIRT5 block 1, CaV13 FRET inh -3, S100A4 inh HTS 0, MLL AF4-AF9 inh -92 and DENV2 CPE rescue -6.
Screening Cc1nn(CC(=O)NCCc2cccs2)c(=O)c2nn(-c3ccccc3)c(C)c12 returned SIRT5 block -5, CaV13 FRET inh -7, S100A4 inh HTS -17, MLL AF4-AF9 inh -3 and DENV2 CPE rescue 6.
For COc1ccccc1CN1CCNC(=O)C1CC(=O)NCCCN1CCOCC1 (configuration not stated) the results were SIRT5 block 0, CaV13 FRET inh -5, S100A4 inh HTS 131*, MLL AF4-AF9 inh -4 and DENV2 CPE rescue 1.
COCC(=O)NC[C@@H]1[C@@H](c2ccc(-c3ccccc3)cc2)[C@H](CO)N1C(C)=O was read as SIRT5 block 1, S100A4 inh HTS -2, MLL AF4-AF9 inh 1 and DENV2 CPE rescue 41*.
Screening C[C@H](CO)N1C[C@H](C)[C@H](CN(C)Cc2ccc3c(c2)OCCN3C)OCc2ccccc2-c2ccccc2C1=O returned SIRT5 block 1, S100A4 inh HTS 9, MLL AF4-AF9 inh 16 and DENV2 CPE rescue 5.
CN(C)C(=O)C[C@@H]1C[C@H]2c3cc(NC(=O)NC4CCCC4)ccc3O[C@H]2[C@@H](CO)O1 was read as SIRT5 block 0, S100A4 inh HTS -2, MLL AF4-AF9 inh 0 and DENV2 CPE rescue 0.
For COc1ccc(NC(=O)Nc2cccc3c2O[C@H](CN(C)S(=O)(=O)c2ccc(C)cc2)[C@H](C)CN([C@@H](C)CO)C3=O)cc1 the results were SIRT5 block 2, S100A4 inh HTS 3, MLL AF4-AF9 inh 3 and DENV2 CPE rescue -6.
For C[C@@H]1CN([C@@H](C)CO)C(=O)Cc2cc(NC(=O)Nc3ccc4c(c3)OCO4)ccc2O[C@H]1CN(C)C(=O)Nc1ccc(C(F)(F)F)cc1 the results were SIRT5 block 7, S100A4 inh HTS 34, MLL AF4-AF9 inh 10 and DENV2 CPE rescue -9.
`Cc1ccc(CNC(=O)CCS(=O)(=O)c2cc3c(cc2Cl)NC(=O)CO3)cc1` gave SIRT5 block -1, CaV13 FRET inh -2, S100A4 inh HTS 2, MLL AF4-AF9 inh -6 and DENV2 CPE rescue 16.
Cc1ccc(-c2nc3c(Cl)cc(C(F)(F)F)cn3c2Cc2ccccc2)cc1 was read as SIRT5 block 15*, CaV13 FRET inh -10, S100A4 inh HTS 2, MLL AF4-AF9 inh 4 and DENV2 CPE rescue -4.
For COc1cc(O)c(C(CC(=O)N2CCN(c3ccccc3)CC2)c2ccc(N(C)C)cc2)c(OC)c1 (configuration not stated) the results were CaV13 FRET inh -6, S100A4 inh HTS -9, MLL AF4-AF9 inh 28* and DENV2 CPE rescue -24.
Screening CCCNC(=O)N1[C@H](C#N)[C@H](c2ccc(C#Cc3ccc(F)cc3)cc2)[C@H]1CO returned SIRT5 block 4, S100A4 inh HTS 1, MLL AF4-AF9 inh 0 and DENV2 CPE rescue -15.
Cc1noc(C)c1S(=O)(=O)Nc1ccc2c(c1)CC(=O)N([C@@H](C)CO)C[C@H](C)[C@H](CN(C)C(=O)NC(C)C)O2 was read as SIRT5 block 1, S100A4 inh HTS -10, MLL AF4-AF9 inh -2 and DENV2 CPE rescue 18.
Screening O=C(Nc1cccc(Cl)c1)c1csc([C@@H]2C[C@H](O)[C@@H](CO)O2)n1 returned CaV13 FRET inh -5, S100A4 inh HTS 4, MLL AF4-AF9 inh 1 and DENV2 CPE rescue 36*.
O=C(CCN=C1NS(=O)(=O)c2ccccc21)OCC(=O)c1ccccc1Cl was read as SIRT5 block 16*, CaV13 FRET inh -6, S100A4 inh HTS -4, MLL AF4-AF9 inh -5 and DENV2 CPE rescue 2.
`C[C@@H]1CCCCO[C@H](CN(C)C)[C@H](C)CN([C@H](C)CO)C(=O)c2cc(NS(=O)(=O)c3cn(C)cn3)ccc2O1` gave SIRT5 block -1, S100A4 inh HTS -9, MLL AF4-AF9 inh -11 and DENV2 CPE rescue -3.
C[C@@H]1CN([C@H](C)CO)C(=O)c2cc(NC(=O)Nc3ccc(F)cc3)ccc2O[C@@H](C)CCCCO[C@H]1CN(C)C(=O)NC1CCCCC1 was read as SIRT5 block 1, S100A4 inh HTS -2, MLL AF4-AF9 inh 3 and DENV2 CPE rescue 21*.
For C[C@H]1CN([C@@H](C)CO)C(=O)c2cc(NS(=O)(=O)c3ccc(F)cc3)ccc2O[C@H]1CN(C)C(=O)Nc1ccc(C(F)(F)F)cc1 the results were SIRT5 block 2, S100A4 inh HTS 8, MLL AF4-AF9 inh -2 and DENV2 CPE rescue 11.
Screening COCCNC(=O)C1CC2Cn3c(nc4cc(C)c(C)cc43)C2N1C (configuration not stated) returned CaV13 FRET inh -5, S100A4 inh HTS 28, MLL AF4-AF9 inh 0 and DENV2 CPE rescue 29*.
`C[C@H]1CN([C@@H](C)CO)C(=O)c2cc(NS(=O)(=O)c3cn(C)cn3)ccc2O[C@H]1CN(C)C(=O)Nc1ccc2c(c1)OCO2` gave SIRT5 block -4, S100A4 inh HTS -2, MLL AF4-AF9 inh -2 and DENV2 CPE rescue 16.
`C[C@H]1CN([C@@H](C)CO)C(=O)c2cc(N(C)C)ccc2O[C@@H]1CN(C)C(=O)Nc1cccc2ccccc12` gave S100A4 inh HTS -14, MLL AF4-AF9 inh -1 and DENV2 CPE rescue 5.
Screening CCOCCCNC(=S)N1CCCN(c2nc3cc(C)c(C)cc3cc2C#N)CC1 returned SIRT5 block -2, CaV13 FRET inh 94*, S100A4 inh HTS 0, MLL AF4-AF9 inh -10 and DENV2 CPE rescue 6.
